Compound activity as filed in PubChem.
This is a sample that favours compounds with a hit; in the whole collection about 2% have one here.
ZTA DNA inh: ZTA (EBV) inhibition in EBNA-1 counter-screen; AID 2234; 320,000 compounds, 0.15% hits; ZTA-DNA binding, fluorescence polarization; inhibition, % at 11 µM; P03206; in the data active means inhibition above about 33%
Target sequence (P03206 whole entry, looked up): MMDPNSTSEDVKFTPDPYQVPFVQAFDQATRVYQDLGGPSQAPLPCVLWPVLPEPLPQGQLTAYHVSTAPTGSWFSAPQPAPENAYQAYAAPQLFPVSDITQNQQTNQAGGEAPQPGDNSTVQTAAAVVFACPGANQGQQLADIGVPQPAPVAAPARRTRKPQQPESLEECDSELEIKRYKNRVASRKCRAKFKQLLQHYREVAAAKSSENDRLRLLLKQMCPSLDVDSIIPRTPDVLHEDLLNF
GPR7 antag: blocks human GPR7 receptor signaling | inhibition, % at 4.4 µM | 290,000 compounds, 1.1% hits | P48145 | AID 1861 | GPR7-expressing cells, fluorescence antagonist assay; in the data active means inhibition above about 16%, passing the limit was not always enough;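 further: cells stimulated with the agonist NPW; 0% = agonist with vehicle and 100% = vehicle without agonist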
Target sequence (P48145 whole entry, looked up): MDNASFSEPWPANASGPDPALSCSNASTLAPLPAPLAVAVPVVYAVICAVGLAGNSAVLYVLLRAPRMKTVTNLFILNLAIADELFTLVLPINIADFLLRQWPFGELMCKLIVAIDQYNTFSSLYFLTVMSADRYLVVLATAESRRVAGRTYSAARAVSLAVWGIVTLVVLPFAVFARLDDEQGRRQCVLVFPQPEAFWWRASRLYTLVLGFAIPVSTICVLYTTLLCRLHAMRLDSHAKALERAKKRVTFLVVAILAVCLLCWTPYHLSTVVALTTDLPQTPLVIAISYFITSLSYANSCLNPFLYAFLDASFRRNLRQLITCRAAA
EBNA-1 inh: blocks EBNA-1 binding to DNA | EBNA-1 DNA binding, fluorescence polarization | inhibition, % at 14.8 µM | 300,000 compounds, 0.34% hits | AID 1950; in the data active means inhibition above about 28%
DNA FID counter-1: displaces DNA intercalator in HCV helicase counter-screen. DNA fluorescent intercalator displacement, fluorescence. inhibition, % at 7.9 µM. 290,000 compounds, 0.17% hits. AID 1845;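 further: 0% = vehicle and 100% = reference compound; higher means more ethidium bromide displaced from hairpin DNA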
HCV NS3 hel inh: blocks Hepatitis C virus NS3 helicase unwinding; NS3 helicase DNA unwinding, Cy5 molecular beacon fluorescence; inhibition, % at 10.9 µM; 290,000 compounds, 0.56% hits; AID 1800;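 active means inhibition above the mean of all tested compounds plus 3 SD, set per campaign, cut at about 35% in these data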;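 further: 0% = DMSO wells and 100% = thioflavine S control wells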
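assay system = NS3 helicase fragment of HCV | buffer or medium = MOPS pH 6.5, MgCl2, DTT, Tween20, BSA | timing = 60 min unwinding reaction at 25 °C after ATP addition | signal = Cy5 beacon fluorescence read at start and 1 h | read-out basis = % inhibition of unwinding | control set = low DMSO, high thioflavine S at 110 µM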
NS3 helicase cf: HCV NS3 helicase inhibition, confirmation assay; shares compounds with HCV NS3 hel inh; inhibition, % at 10.9 µM; NS3 helicase DNA unwinding, Cy5 molecular beacon fluorescence; 1,600 compounds, 31% hits;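 active means inhibition above the mean of all tested compounds plus 3 SD, cutoff set per campaign, cut at about 36% in these data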
DNA FID counter-2: intercalator displacement, NS3 helicase counter-screen | shares compounds with HCV NS3 hel inh | DNA fluorescent intercalator displacement, fluorescence | inhibition, % at 7.9 µM | 1,600 compounds, 4% hits | AID 1945;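 further: 0% = vehicle and 100% = reference compound; higher means more displacement of ethidium bromide from the DNA hairpin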
An asterisk follows results filed as active; . = not tested or not shown; + = active, no number. Unless noted, no stated cut-off is given here; in the data, active means inhibition above about 37%; inactive means the rest.

SMILES | ZTA DNA inh | GPR7 antag | EBNA-1 inh | DNA FID counter-1 | HCV NS3 hel inh | NS3 helicase cf | DNA FID counter-2
Cc1nc(N2CCN(C)CC2)c2sc(=S)n(-c3ccccc3)c2n1 | 2.9 | -0.3 | 3.4 | -2.8 | 2.3 | . | .
CC1=NN(C(N)=S)C(=O)C1N=Nc1ccccc1O (stereo unspecified) | -17.6 | 10.3 | -12.9 | -4.4 | 42.5* | -14.6 | 16.8
Cc1cccc2nc(-c3ccco3)c(Nc3ccccc3)n12 | 4.1 | -4.6 | -11.2 | -7.7 | 4.0 | . | .
CCCCCC(=O)Nc1nc(C)c(-c2csc(Nc3cc(OC)ccc3OC)n2)s1 | 4.9 | -18.3 | 9.4 | -1.6 | 39.4* | 4.0 | 26.4
c1ccc(NC2=Nc3cccc4cccc2c34)cc1 | 0.8 | -11.5 | 5.8 | 3.4 | -5.7 | . | .
Cc1ccc(CNC(=O)[C@H](Cc2ccccc2)NC(=O)C2CCNCC2)cc1 | 13.6 | -9.3 | 3.8 | 10.0 | -8.4 | . | .
Cc1cccc2nc(-c3ccco3)c(Nc3ccc4c(c3)OCO4)n12 | 15.1 | -2.0 | -5.9 | -29.9 | 40.3* | 8.8 | 2.7
CCOc1ccccc1/C=C/C(=O)NCC(=O)N1CCC(N(C)C2CCCCC2C)CC1 (stereo unspecified) | 0.0 | -11.4 | -19.6 | 18.9 | -5.4 | . | .
O=c1c2ccccc2oc2cc(OCc3cccc(F)c3)cc(O)c12 | . | -3.0 | . | 5.2 | 36.7* | -11.3 | 16.7
O=[N+]([O-])c1cc(Br)c(O)c(C=Nc2ccc(N3CCOCC3)cc2)c1 | 126.7* | -10.3 | 57.2* | 4.4 | 36.6* | -19.9 | 7.7
Cc1cc(/C=C2\SC(=S)NC2=O)c(C)n1-c1ccc(O)cc1 | -2.2 | 8.8 | 2.6 | -8.1 | 45.2* | 18.5 | 13.4
CCOC(=O)C(C(C)=O)c1c(Br)c(O)c(O)c2c(C(=O)c3ccc(C)cc3)coc12 (stereo unspecified) | 9.1 | 4.2 | 8.2 | -22.5 | 38.0* | -3.3 | 15.9
COc1ccc(Br)cc1C1CC(=O)N2CN(Cc3ccccc3)CSC2=C1C#N (stereo unspecified) | 7.5 | -11.3 | 1.9 | -35.9 | 50.7* | 40.0* | -22.7
CCN(CC)C(=O)CSc1nc2cc3c(cc2c(=O)n1CCCC(=O)NCc1ccc(OC)cc1)OCO3 | -10.6 | -10.5 | -11.5 | -1.8 | 10.9 | . | .
Cn1nnnc1SCc1nc2scc(-c3ccc(Cl)cc3)c2c(=O)[nH]1 | -8.5 | -12.7 | -2.5 | -7.8 | 42.3* | -17.1 | 1.0
O=C(NCc1ccncc1)C12CC3CC(CC(Cl)(C3)C1)C2 | -1.4 | -7.2 | 0.6 | -5.5 | 3.7 | . | .
COc1ccc(S(=O)(=O)N2CCCC2CNC(=O)C(=O)NCc2ccco2)cc1 (stereo unspecified) | 9.0 | . | 3.4 | . | . | . | .
COc1ccc(C(CNC(=O)c2ccc(S(=O)(=O)N3CCCC3)cc2)N2CCOCC2)cc1 (stereo unspecified) | -1.4 | -1.4 | -6.3 | -18.4 | 3.0 | . | .
CC(C)Oc1ccc(C(=O)Nc2c3c(nn2C(C)(C)C)CS(=O)(=O)C3)cc1 | 6.8 | -8.8 | 6.9 | -32.2 | 5.6 | . | .
O=C(NCC1CCCO1)c1cc2nc(-c3ccco3)cc(C(F)(F)Cl)n2n1 (stereo unspecified) | 3.0 | -10.6 | -11.0 | -10.0 | 51.4* | -10.3 | -13.9
O=c1[nH]c(/C=C/c2ccc([N+](=O)[O-])cc2)c([N+](=O)[O-])c(=O)[nH]1 | . | -25.8 | . | -2.1 | 60.2* | -15.3 | 8.3
O=C(O)c1ccc(/C=N/NC(=O)c2cc(-c3ccc4c5c(cccc35)CC4)n[nH]2)cc1 | 17.8 | -0.4 | -3.4 | -31.5 | 36.9* | 65.3* | -2.1
CCC(=O)Nc1ccc(NC(=S)NC(=O)c2cc3ccccc3o2)cc1 | 10.3 | -4.9 | 5.5 | -1.3 | 3.5 | . | .
CCOc1ccc(N(C)S(=O)(=O)c2ccc(C)c(C(=O)Nc3nnc(C4CC4)s3)c2)cc1 | 0.5 | . | . | . | . | . | .
CC1=C(C#N)C(=O)NC(=O)/C1=C\c1ccc(-c2ccc(C)cc2[N+](=O)[O-])o1 | . | -5.7 | . | -23.1 | 39.9* | 62.6* | 48.9*
SMILES | ZTA DNA inh | GPR7 antag | EBNA-1 inh | DNA FID counter-1 | HCV NS3 hel inh | NS3 helicase cf | DNA FID counter-2
CCOc1ccc(NCc2cc3cc(OC)ccc3[nH]c2=O)cc1 | -18.3 | -13.5 | -9.5 | -10.8 | 43.2* | 12.0 | -6.3
COc1ccccc1N1C(=N)S/C(=C\c2ccc(-c3ccccc3C(=O)O)o2)C1=O | -12.2 | -3.2 | -0.8 | -27.9 | 41.1* | 40.2* | -18.7
O=C(NCC1OCCc2ccccc21)c1ccc(NC(=O)c2ccccc2Cl)cc1 (stereo unspecified) | 3.8 | -3.8 | 23.8 | -17.0 | -1.7 | . | .
Cc1ccc(S(=O)(=O)NN2C(=O)/C(=C/c3cccn3C)SC2=S)cc1 | 17.4 | -3.4 | 12.2 | -8.4 | 49.6* | 59.9* | 8.2
O=C(CCC(=O)NCc1ccccc1)NCc1ccccc1 | -7.2 | -16.9 | -5.1 | -13.9 | 48.4* | -10.6 | -2.9
Fc1ccc(-c2csc3[n+]2CCS3)cc1 | -17.9 | 4.3 | -7.6 | 5.2 | -3.9 | . | .
CCOc1ccc2nc(N3CCOCC3)nc(C)c2c1 | 15.4 | -3.6 | 3.3 | -10.7 | 0.1 | . | .
Cc1[nH]c2ccc(C(=O)NCc3ccccn3)cc2c1C | 6.8 | 2.0 | -3.8 | -14.2 | 9.4 | . | .
COc1ccccc1NS(=O)(=O)c1ccc(C(=O)Nc2ncccc2O)cc1 | 9.6 | . | . | . | . | . | .
O=C(/C=C1\C(=O)Nc2ccccc21)/C=C1\C(=O)Nc2ccccc21 | . | -12.5 | . | -8.3 | 54.5* | 9.2 | 29.1
COc1ccc(NC(=S)NNc2ccc(S(=O)(=O)Nc3ccccc3C(=O)O)cc2[N+](=O)[O-])cc1 | 6.4 | 2.1 | 5.5 | 12.8 | 39.5* | 83.5* | 27.1
O=C(NCc1ccccn1)C(=O)Nc1cc2c3c(c1)CC(=O)N3CCC2 | -0.1 | . | 1.4 | . | . | . | .
Cc1cc(C)c(OCC(=O)OC(C)C(=O)N2CCc3ccccc32)c(C)c1 (stereo unspecified) | -7.8 | . | -1.5 | . | . | . | .
O=C(N/N=C/C=C/c1ccco1)/C(=C/c1ccccc1)NC(=O)c1ccccc1 | 5.6 | 2.4 | 10.6 | -7.2 | 36.5* | 53.9* | 6.1
O=C1C(=O)N(Cc2ccncc2)C(c2cccc(O)c2)/C1=C(\O)c1ccc2c(c1)OCCO2 (stereo unspecified) | -22.6 | -15.6 | 1.3 | -19.8 | 41.3* | -8.9 | 11.5
CCCOC(=O)/C(=C\C=C\c1ccco1)NC(=O)c1ccccc1 | 12.5 | 2.8 | 2.2 | -27.9 | 40.3* | -5.5 | -13.6
COCCn1cc(C(=S)N2CCCCC2)c2ccccc21 | -15.0 | -6.7 | -16.0 | -16.7 | -7.8 | . | .
CCc1nnc(NS(=O)(=O)c2ccc(NC(=S)NC(=O)c3ccc(OC)cc3)cc2)s1 | -0.4 | -4.9 | -5.0 | -38.2 | 37.3* | 52.2* | 10.4
O=C(CN1C(=O)c2ccccc2C1=O)Oc1ccc(F)cc1 | -14.1 | -0.7 | 11.1 | -9.3 | 0.6 | . | .
O=C(NCC1CCCO1)c1nn2c(C(F)(F)F)cc(-c3ccco3)nc2c1Cl (stereo unspecified) | 2.2 | -7.2 | 7.9 | -10.8 | -1.3 | . | .
COc1ccc(C(=O)Nc2nnc(-c3ccc(F)cc3)s2)c(OC)c1 | . | 4.6 | . | -4.2 | -0.3 | . | .
O=C(/C=C\c1ccc(-c2ccccc2)o1)c1ccccc1 | 1.0 | 2.7 | -4.5 | -15.8 | 40.1* | 16.8 | 52.9*
